The results in this text go back to ChEMBL document CHEMBL4004855, “Synthesis of hetero annulated isoxazolo-, pyrido- and pyrimido carbazoles: Screened for in vitro antitumor activity and structure activity relationships, a novel 2-amino-4-(3'-bromo-4'-methoxyphenyl)-8-chloro-11H-pyrimido[4,5-a]carbazole as an antitumor agent” (Eur J Med Chem, 2017).

Assay type in all cases: functional, cell-based
Test [1] concerns MCF7. The test can be described thus: Induction of morphological changes in human MCF7 cells assessed as formation of floating cells after 24 hrs by phase contrast microscopy.
Test [2] relates to A549. As to the kind of experiment: Induction of morphological changes in human A549 cells assessed as formation of floating cells after 24 hrs by phase contrast microscopy.
In test [3] the test system is MCF7. As to the kind of experiment: Induction of morphological changes in human MCF7 cells assessed as membrane blebbing after 24 hrs by phase contrast microscopy.
In test [4] the test system is A549. The test can be described thus: Induction of apoptosis in human A549 cells assessed as nuclear fragmentation after 24 hrs by DAPI-staining based fluorescence microscopic analysis. In short, it runs like this:
(§1)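 Cells were grown on glass coverslips, treated for 24 h, fixed, and permeabilised with 0.2% Triton X-100 for 10 min at room temperature. They were then stained with DAPI for 3 min and examined by fluorescence microscopy for condensed chromatin and nuclear fragmentation. Untreated cells served as control.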

Test [5] concerns A549. As to the kind of experiment: Induction of morphological changes in human A549 cells assessed as cell shrinkage after 24 hrs by phase contrast microscopy.
Test [6] relates to A549. As to the kind of experiment: Cytotoxicity against human A549 cells assessed as reduction in cell viability after 48 hrs by MTT assay. The following applies: for pIC50: A549, 48 h. Put shortly:
(§2)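 Cells kept in DMEM with 10% FBS, glutamine, HEPES and antibiotics at 37°C, 5% CO2. Seeded at 1×10⁴ cells/well and grown 48 h to 75% confluence, then exposed to serially diluted compounds for 48 h. MTT added for 4 h at 37 °C, formazan dissolved in DMSO, OD read at 620 nm. Viability is given as % of control OD, and IC50 is read from the viability-versus-concentration plot. Three independent experiments in triplicate.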
On the technique in general: Tetrazolium dyes change colour on reduction, which living cells bring about.

In test [7] the test system is A549. As to the kind of experiment: Induction of apoptosis in human A549 cells assessed as chromatin condensation after 24 hrs by AO/EB-dual staining based fluorescent microscopic analysis. In short, it runs like this:
(§3)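 Treated cells were collected, washed in PBS (pH 7.2), and stained with an AO/EtBr mixture (1:1; […] each in water) for 2 min. They were then washed twice with PBS and viewed by fluorescence microscopy at 400× with a 480 nm excitation filter. Green marks intact membranes; orange/red marks damaged membranes and condensed nuclei. Untreated cells served as control.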

Test [8] relates to MCF7. As to the kind of experiment: Induction of morphological changes in human MCF7 cells assessed as cell shrinkage after 24 hrs by phase contrast microscopy.
Test [9] relates to A549. The test can be described thus: Induction of morphological changes in human A549 cells assessed as membrane blebbing after 24 hrs by phase contrast microscopy.
The test system of test [10] is MCF7. As to the kind of experiment: Cytotoxicity against human MCF7 cells assessed as reduction in cell viability after 48 hrs by MTT assay. The following applies: for pIC50: MCF7, 48 h. Put shortly:
as §2

Test [11] relates to MCF7. As to the kind of experiment: Induction of apoptosis in human MCF7 cells assessed as chromatin condensation after 24 hrs by AO/EB-dual staining based fluorescent microscopic analysis. In short, it runs like this: as §3
Test [12] concerns MCF7. As to the kind of experiment: Induction of apoptosis in human MCF7 cells assessed as nuclear fragmentation after 24 hrs by DAPI-staining based fluorescence microscopic analysis. Put shortly: as §1

pIC50: −log10 of the molar value. Activity calls are given as the source filed them. The calls are words filed in the database; no cut-off is given here.

As a reminder, the pIC50 is −log10 of the IC50, conventionally taken in molar units. Turning to `COc1ccc(-c2nc(N)nc3c2ccc2c4cc(Cl)ccc4[nH]c23)cc1Br`, the Activity entry in the test on MCF7 [1], in the test on A549 [2], with MCF7 [3], in the test on A549 [5], with A549 [6] and in the test with MCF7 [8] was “Dose-dependent effect” each time. The Activity entry in the test with A549 [9] and in the test on MCF7 [10] was “Dose-dependent effect” throughout. Moreover, the outcome in the test on A549 [4] was inactive. Besides, the pIC50 in the test on A549 [6] is 4.60; in the test with MCF7 [10], 4.70. The result in the test on A549 [7] and with MCF7 [11] was Active.
With `CCOc1nc2c(c(-c3ccc(OC)c(Br)c3)c1C#N)CCc1c-2[nH]c2c(C)cccc12`, the Activity result in the test with A549 [6] and in the test with MCF7 [10] was “Dose-dependent effect” throughout. In addition, the pIC50 in the test on A549 [6] was 4.41; in the test with MCF7 [10], 4.44.
As for `CCOc1nc2c(c(-c3ccc(OC)c(Br)c3)c1C#N)CCc1c-2[nH]c2ccc(C)cc12`, the Activity result with MCF7 [1], with A549 [2], in the test with MCF7 [3], in the test on A549 [5], in the test with A549 [6] and with MCF7 [8] was “Dose-dependent effect” throughout. Moreover, the Activity entry with A549 [9] and in the test with MCF7 [10] was “Dose-dependent effect” each time. The result in the test with MCF7 [12] and in the test on A549 [7] was Active. For the same compound, the pIC50 is 4.54 with A549 [6] and 4.60 in the test with MCF7 [10]. Also, the outcome with MCF7 [11] was inactive.
Turning to `CCOc1nc2c(c(-c3ccc(OC)c(Br)c3)c1C#N)CCc1c-2[nH]c2ccc(Cl)cc12`, the Activity entry in the test on MCF7 [1], with A549 [2], in the test with MCF7 [3], in the test with A549 [5], in the test on A549 [6] and with MCF7 [8] was “Dose-dependent effect” throughout. Further, the Activity result in the test with A549 [9] and in the test on MCF7 [10] was “Dose-dependent effect” each time. In addition, in the test on A549 [4], the result was inactive. For the same compound, the values for the pIC50 with A549 [6] and in the test on MCF7 [10] were 4.49 and 4.60, respectively. The outcome in the test on MCF7 [11] was Active.
On to `COc1ccc(-c2nc(N)nc3c2ccc2c4cc(C)ccc4[nH]c23)cc1Br`, for which the Activity result with MCF7 [1], in the test on A549 [2], in the test with MCF7 [3], in the test on A549 [5], in the test with A549 [6] and in the test with MCF7 [8] was “Dose-dependent effect” throughout. Besides, the Activity entry in the test on A549 [9] and in the test on MCF7 [10] was “Dose-dependent effect” throughout. Also, the result in the test with A549 [4] and in the test with MCF7 [12] was Active. Further, the values for the pIC50 with A549 [6] and in the test with MCF7 [10] were 4.62 and 4.66, respectively. For the same compound, the outcome in the test on MCF7 [11] was inactive.
Consider `COc1ccc(-c2onc3c2CCc2c-3[nH]c3ccccc23)cc1Br`, for which the Activity result in the test on A549 [6] and in the test with MCF7 [10] was “Dose-dependent effect” in each case. For the same compound, the figures for the pIC50 in the test with A549 [6] and with MCF7 [10] were 4.48 and 4.51, respectively.
`COc1ccc(-c2onc3c2CCc2c-3[nH]c3ccc(C)cc23)cc1Br`: the Activity entry in the test on MCF7 [1], in the test with A549 [2], in the test on MCF7 [3], with A549 [5], in the test on A549 [6] and in the test on MCF7 [8] was “Dose-dependent effect” each time. Also, the Activity entry with A549 [9] and in the test with MCF7 [10] was “Dose-dependent effect” in each case. The outcome with A549 [4], in the test on MCF7 [12] and in the test with A549 [7] was Active. Further, the pIC50 is 4.55 with A549 [6] and 4.68 in the test with MCF7 [10]. For the same compound, the outcome in the test on MCF7 [11] was inactive.
For `CCOc1nc2c(c(-c3ccc(OC)c(Br)c3)c1C#N)CCc1c-2[nH]c2ccccc12`, the Activity result with A549 [6] and in the test on MCF7 [10] was “Dose-dependent effect” throughout. The pIC50 in the test with A549 [6] is 4.43; in the test on MCF7 [10] it was 4.46.
In the case of `COc1ccc(-c2onc3c2CCc2c-3[nH]c3c(C)cccc23)cc1Br`, the Activity result in the test on A549 [6] and in the test with MCF7 [10] was “Dose-dependent effect” throughout. Further, the pIC50 is 4.46 in the test on A549 [6] and 4.49 in the test on MCF7 [10].
On to `COc1ccc(-c2nc(N)nc3c2ccc2c4cccc(C)c4[nH]c23)cc1Br`, for which, in the test on A549 [6], the Activity result is “Dose-dependent effect” and the pIC50 was 4.51. Also, in the test with MCF7 [10], the Activity entry was “Dose-dependent effect” and the pIC50 was 4.55.
On to `COc1ccc(-c2nc(N)nc3c2ccc2c4ccccc4[nH]c23)cc1Br`, for which, in the test on A549 [6], the Activity result was “Dose-dependent effect” and the pIC50 is 4.54. Further, in the test with MCF7 [10], the Activity result was “Dose-dependent effect” and the pIC50 is 4.59.
